# Screens as filed in PubChem.
# This is a sample that favours compounds with a hit; in the whole collection about 2.5% have one here.
# TCR CD3 inh = inhibitors of human TCR-CD3 interaction; TAMRA-labeled TCR probe fluorescence, biochemical; inhibition, % at 9.4 µM; 360,000 tested, 0.37% active; AID 651800; in the data active means inhibition above about 19%;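 further: recombinant mutant TCR 2C K166C tagged with TAMRA read by polarization; 0% = receptor in buffer alone and 100% = receptor with positive control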
# SIAE inh = blocks human sialic acid acetylesterase; 370,000 tested, 0.69% active; AID 1053197; Q9HAT2; inhibition, % at 9.66 µM; SIAE FP-Rh probe binding, fluorescence polarization;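 active means inhibition above a cutoff: mean of compounds within the control limits plus 3 SD of those, cut at about 17% in these data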;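 further: 0% = plate median of compound wells and 100% = probe without SIAE protein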
# ABHD4 inh = inhibitors of mouse ABHD4. Q8VD66. purified mABHD4, FP-Rh probe fluorescence polarization. inhibition, % at 8.92 µM. 370,000 tested, 0.54% active. AID 720543;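 active means inhibition exceeding the mean over every tested compound plus 3 SD, cut at about 30% in these data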;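 further: 0% = plate median of compound wells and 100% = S159A mutant with DMSO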
#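 Doses – 8.92 µM, single dose · Material – wild-type mouse ABHD4 protein · Replication – single well per compound (singlicate) · Measure – percent inhibition of probe binding, normalized to plate controls · Schedule – 45 min compound pre-incubation plus 60 min probe step, 25 °C · Detection – fluorescence polarization with parallel and perpendicular emission, 525/598 nm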
# HTRA1 inhibitor = inhibitors of human serine peptidase HTRA1; Q92743; recombinant HTRA1, FP-rhodamine activity-based probe, fluorescence polarization; inhibition, % at 5.96 µM; 340,000 tested, 0.5% active; AID 504803; in the data active means inhibition above about 36%;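 further: 0% = enzyme with DMSO and 100% = wells lacking enzyme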
# Target sequence (Q92743 whole entry, looked up): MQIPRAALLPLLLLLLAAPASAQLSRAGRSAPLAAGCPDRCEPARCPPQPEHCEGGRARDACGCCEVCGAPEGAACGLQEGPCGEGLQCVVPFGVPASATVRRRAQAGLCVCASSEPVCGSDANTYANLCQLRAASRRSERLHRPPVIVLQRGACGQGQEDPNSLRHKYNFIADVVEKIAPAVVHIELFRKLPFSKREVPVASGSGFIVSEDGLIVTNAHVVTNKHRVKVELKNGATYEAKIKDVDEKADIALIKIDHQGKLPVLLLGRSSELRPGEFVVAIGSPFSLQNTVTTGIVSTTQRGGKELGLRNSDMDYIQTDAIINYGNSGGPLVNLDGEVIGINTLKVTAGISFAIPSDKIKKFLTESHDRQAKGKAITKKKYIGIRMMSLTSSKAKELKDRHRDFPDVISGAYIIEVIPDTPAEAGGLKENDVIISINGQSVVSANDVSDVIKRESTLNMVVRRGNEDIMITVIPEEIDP
# rCAG RNA binder = molecules binding r(CAG) RNA repeats. AID 651821. r(CAG) RNA repeat, TO-PRO-1 dye displacement fluorescence. inhibition, % at 3 µM. 370,000 tested, 1.3% active;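 active means inhibition above the plate cutoff, the mean of all test compounds on that plate plus 3 SD, cut at about 35% in these data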;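 further: 0% = DMSO alone and 100% = 100 µM mitoxantrone as full dye displacement; higher means more dye released from RNA so lower well fluorescence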
# rCAG bind conf = r(CAG) RNA repeat binding, confirmation. shares compounds with rCAG RNA binder. TO-PRO-1 dye displacement fluorescence. inhibition, % at 3 µM. 4,300 tested, 70% active;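 active means inhibition above a per-plate cutoff, the mean inhibition of sample wells plus 3 SD, cut at about 35% in these data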;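 further: loss of TO-PRO-1 fluorescence as compound displaces dye from 1x1 AA loop RNA; 0% = DMSO only wells and 100% = 100 µM mitoxantrone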
# DNA CAG counter = disrupts DNA CAG TO-PRO-1 complex, flagging rCAG hits; d(CAG) DNA oligo TO-PRO-1 dye displacement, fluorescence; 4,300 tested, 94% active; AID 652068; shares compounds with rCAG RNA binder; inhibition, % at 3 µM;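 active means inhibition above its plate's cutoff, the mean test-well inhibition plus 3 SD, cut at about 4.8% in these data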;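 further: 0% = DNA dye mix with DMSO and 100% = 100 µM mitoxantrone; hits displace the dye from DNA and so lower well fluorescence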
# DNA CAG DR = counter-screen for rCAG binders: inhibitors of DNA CAG TO-PRO-1 complex; shares compounds with rCAG RNA binder; DNA CAG/GTC duplex TO-PRO-1 dye displacement fluorescence; IC50, µM; 250 tested, 20% active; AID 686960; in the data active means IC50 below about 10 µM
# An asterisk follows results filed as active; / = no result shown.
SMILES,TCR CD3 inh,SIAE inh,ABHD4 inh,HTRA1 inhibitor,rCAG RNA binder,rCAG bind conf,DNA CAG counter,others
CCc1ccc([C@@H]2CC=C(C(=O)O)[C@H](c3ccc(F)cc3)N2S(=O)(=O)c2ccc(C)cc2)cc1,-3.0,-7.0,-19.6,-30.4,80.1*,62.1*,24.2*,
O=C1CCN(Cc2ccccc2)S(=O)(=O)c2ccc(F)cc21,-1.2,-0.7,0.5,-4.3,-2.9,/,/,
COc1ccc(/C=N/Nc2nc(NCc3ccco3)nc(Nc3ccc(OC)cc3)n2)cc1,0.9,0.6,19.4,-3.6,9.9,/,/,
Cc1ccc(Cc2c(-c3cccc(Br)c3)nc3ccc(Br)cn23)cc1,1.8,-3.0,-2.2,/,37.8*,31.1,9.7*,
O=C(Nc1cc(S(=O)(=O)N2CCOCC2)ccc1O)c1ccc(S(=O)(=O)N2CCCCC2)cc1,4.8,9.0,2.2,9.8,40.0*,37.0*,10.3*,
CCN1C(=O)c2cccc3c(S(=O)(=O)NCCCN4CCOCC4)ccc1c23,4.5,-5.6,7.6,1.1,-1.1,/,/,
CN1C2CCC1CC(OC(c1ccccc1)c1ccccc1)C2 (centres undefined),4.6,3.4,5.1,-5.0,2.1,/,/,
O=C(CN1CCN(c2ccc(F)cc2)CC1)Nc1ccc2c(c1)OCCO2,-9.2,2.5,1.4,-3.4,-6.8,/,/,
Cc1ccc(OCC(=O)Nc2ccc(F)cc2)c([N+](=O)[O-])n1,2.6,-0.4,-4.8,-2.5,-0.6,/,/,
CCCc1cc(=O)oc2cc(C)c(CN3CCCC3)c(O)c12,5.8,-7.4,19.5,5.3,36.8*,24.4,11.7*,
O=C(O)c1ccc2c(c1)C1C=CCC1C(c1ccncc1)N2 (centres undefined),-2.2,0.6,-0.9,6.1,-0.7,/,/,
CC(C)CNc1cc(Cl)c(S(=O)(=O)NCC(C)C)cc1C(=O)O,-6.3,-0.9,5.5,-8.0,37.4*,18.7,1.1,
CN(Cc1nc2ccccc2c(=O)[nH]1)Cc1nc2ccsc2c(=O)[nH]1,-1.1,0.5,5.2,4.5,-3.3,/,/,
NC(=O)c1ccc(Oc2ccc(Cl)c3ccccc23)c([N+](=O)[O-])c1,-6.0,1.2,-4.3,-16.9,4.4,/,/,
CCOc1ccc(-c2ccc(/C=C3/C(=N)N4C(C)=CSC4=NC3=O)o2)c([N+](=O)[O-])c1,-2.0,10.5,16.4,3.1,48.6*,31.1,12.5*,
Nc1ccc(S(=O)(=O)Nc2nccs2)cc1N=Nc1ccccc1[N+](=O)[O-],10.8,5.4,14.6,7.6,67.5*,81.1*,47.9*,
CC(=O)N[C@@H](C)c1nc2ccccc2n1CCCN1CCN(c2nc(-c3ccc(C)cc3)cs2)CC1,-8.7,14.5,0.6,-9.6,1.1,/,/,
CNC(=S)N/N=C/c1ccc(-c2ccc(Cl)c([N+](=O)[O-])c2)o1,1.8,8.0,5.4,/,1.2,/,/,
COc1ccc(C(=O)/C=C/c2cccc(OCc3ccccc3)c2)cc1CSCC(=O)O,2.4,-28.0,-40.6,-32.1,60.5*,82.8*,44.2*,
COc1ccc(-c2cc(C(=O)Nc3ccccc3F)on2)cc1,-13.9,1.8,-7.2,-12.7,2.5,/,/,
CC(C)(C)c1ccc(C(=O)NCCC(=O)Nc2ccc(S(=O)(=O)Nc3nccs3)cc2)cc1,6.8,2.1,-1.4,-3.3,57.2*,54.2*,20.0*,
O=Nc1c(-c2c(O)[nH]c3cc(Br)ccc23)[nH]c2ccccc12,-4.2,-2.7,-4.5,23.1,58.6*,53.6*,35.6*,
Cc1ccc(S(=O)(=O)N2[C@@H](c3ccccc3)C(C(=O)O)=CC[C@H]2c2cccc(Cl)c2)cc1,-3.6,0.3,10.7,-8.4,11.8,/,/,
O=C(O)c1ccc(NC(=O)c2cn(-c3ccccc3)nc2-c2cccc(Cl)c2)cc1,5.3,-25.5,-60.9,-77.3,35.8*,55.3*,18.9*,
